Calpain2 inh: inhibitors of pig calpain II | purified calpain II, fluorogenic peptide substrate, 30 min | inhibition, % at 16 µM | hit rate 0.37% among 220,000 | AID 1236;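 active = inhibition above about 50%, limit read from the data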
Arbovirus anti: arbovirus infection inhibition; arbovirus infection cell-based antiviral screen; inhibition, % at 10 µM; hit rate 0.37% among 200,000; in the data active = inhibition above about 30%
Mdm2 ligase inh: Mdm2 E3 ligase (human) inhibition; cell-based MDM2 ubiquitination luciferase reporter, 2 h; 0 = plate control, 100 = twice control, blank-subtracted; hit rate 0.11% among 210,000; signal enhancement, % at 5 µM; Q00987;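 active = signal enhancement of 30% or more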;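 note: luminescence tracks abundance of the self-degrading MDM2-luciferase fusion protein; higher signal means inhibition of MDM2 E3 ligase activity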
Target sequence (Q00987 whole entry, looked up, the tested form may be a part): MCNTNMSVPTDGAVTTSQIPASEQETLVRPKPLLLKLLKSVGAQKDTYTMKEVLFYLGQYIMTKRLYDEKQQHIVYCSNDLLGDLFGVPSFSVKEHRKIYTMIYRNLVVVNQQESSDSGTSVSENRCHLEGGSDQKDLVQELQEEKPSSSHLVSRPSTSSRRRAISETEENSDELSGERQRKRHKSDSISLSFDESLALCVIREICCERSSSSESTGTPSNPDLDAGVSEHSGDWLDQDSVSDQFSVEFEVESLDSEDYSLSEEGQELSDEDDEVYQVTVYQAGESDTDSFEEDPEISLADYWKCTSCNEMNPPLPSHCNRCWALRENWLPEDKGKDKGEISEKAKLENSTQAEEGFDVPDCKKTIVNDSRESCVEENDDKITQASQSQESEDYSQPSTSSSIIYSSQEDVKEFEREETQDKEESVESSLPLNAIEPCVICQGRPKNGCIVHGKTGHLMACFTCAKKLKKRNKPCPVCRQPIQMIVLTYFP
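Material: Stable MDM2–luciferase fusion reporter cells | Amount: 2000 cells seeded into each well | Dosing: One concentration, 5 µM, with 0.2% DMSO | Incubation: 4 h cell settling then 2 h compound exposure, 37 °C | Measured by: Luciferase luminescence | Read-out basis: % enhancement relative to plate controls after blank subtraction | Benchmarks: Control and blank well means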
PKD1 kinase inh: PKD1 (human) kinase inhibition | Q15139 | PKD1 kinase fluorescence polarization assay | inhibition, % (concentration not given with the values) | hit rate 0.056% among 200,000 | AID 797; in the data active = inhibition above about 50%
KCC2 mod: modulates chloride dependent transport by human KCC2; hit rate 2.2% among 190,000; AID 1456; KCC2 cells, thallium flux FluoZin-2 fluorescence; B-score of Tl+ flux slope (higher = more flux/activation; lower = inhibition) at 10 µM; Q9H2X9;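 active = thallium flux slope and its plate-corrected score both differing from the plate sample mean at a set confidence after two filtering rounds, in either direction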;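 note: slope of fluorescence scaled to starting intensity during 10 to 20 s after thallium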
ROMK mod: modulators of human ROMK potassium channel. Tet-inducible ROMK, thallium flux fluorescence; actives lie on both sides. B-score at 10 µM. hit rate 2% among 130,000;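 active = signal ratio slope over the read window, or its plate-corrected B-score, at least 3 SD from the plate mean, either direction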;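 note: B-score of the F/F0 ratio slope over 7 to 12 s after thallium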
KCC2 secondary: confirmation of human KCC2 transport modulators; normalised thallium flux (F/F0 slope) at 10 µM; HEK293-KCC2, thallium flux, FluoZin2 fluorescence; hits give high values; shares compounds with KCC2 mod; hit rate 15% among 3,700;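 active = thallium flux slope above the same plate's solvent-only control mean plus 3 SD; inconclusive = the two replicate wells disagree; inactive = no significant difference from solvent-only control wells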
KCC2 bumet counter: bumetanide-insensitive thallium flux in KCC2 cells with ouabain, counter-screen; shares compounds with KCC2 mod; HEK293-KCC2 + bumetanide/ouabain, thallium flux FluoZin2; hits give high values; normalized thallium flux at 10 µM; hit rate 49% among 3,700; AID 1714;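 active = thallium entry rate above the same plate's blocked-transporter control wells by more than 3 SD; inconclusive = the two repeat wells disagree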;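 note: raw slope of fluorescence over initial fluorescence between 10 and 20 s after thallium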
KCC2 sec2: confirmation of human KCC2 transport modulators | shares compounds with KCC2 mod | hit rate 23% among 3,700 | normalized thallium flux at 10 µM | AID 1715 | HEK293-KCC2, thallium flux FluoZin2 fluorescence; actives lie on both sides; F/F0 rise rate, 10–20 s post-thallium;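 active = thallium flux slope more than 3 SD above or below the plate's solvent-only control mean, mostly below; inconclusive = the two repeat wells disagreed; inactive = no significant shift from solvent-only controls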;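 note: raw slope with 0.1% DMSO as baseline and bumetanide as block control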
HEK293 Tl flux: parental HEK flux effect, counter-screen | shares compounds with KCC2 mod | HEK293 parental cells, thallium flux FluoZin2, ouabain; baseline-ratio fluorescence slope, 10–20 s after thallium | thallium flux rate (normalised fluorescence) at 10 µM | hit rate 46% among 3,700 | AID 1716;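 active = thallium flux rate significantly above the same plate's solvent-only control wells, beyond their mean plus 3 SD; inconclusive = the two replicate wells gave conflicting results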
KCC2 ouabain: confirmation of human KCC2 modulators with ouabain. shares compounds with KCC2 mod. HEK293-KCC2, thallium flux FluoZin2 fluorescence; bidirectional: low = inhibitor, high = activator. raw Tl+ flux slope (below DMSO = inhibition, above = activation) at 10 µM. hit rate 48% among 3,700;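 active = thallium flux slope beyond 3 SD from same-plate DMSO control mean in most replicates, usually higher, sometimes lower; inconclusive = repeat tests gave conflicting results; inactive = no significant difference from controls in most replicates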;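 note: slope of initial-normalized fluorescence between seconds 10 and 20 after thallium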
HEK293 Tl flux2: acts in parental HEK cells, second KCC2 counter-screen | AID 1718 | shares compounds with KCC2 mod | HEK293 parental, thallium flux FluoZin-2 fluorescence slope | thallium flux slope at 10 µM | hit rate 33% among 3,700;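 active = thallium flux slope above the same plate's solvent-control mean plus 3 SD in both duplicate wells; inconclusive = duplicate wells that disagreed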;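 note: run without ouabain in cells lacking the KCC2 cotransporter; slope of fluorescence scaled to its starting value between 10 and 20 s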
Starred values were filed as active, the others as inactive; i = inactive; ? = inconclusive; nt = no result shown. In the library only some 3.7% were active in any assay of this set; here they are far more common.

SMILES | Calpain2 inh | Arbovirus anti | Mdm2 ligase inh | PKD1 kinase inh | KCC2 mod | ROMK mod | KCC2 secondary | KCC2 bumet counter | KCC2 sec2 | HEK293 Tl flux | KCC2 ouabain | HEK293 Tl flux2
Cc1cccc(NC(=S)N(CCN(C)C)Cc2cc3cccc(C)c3[nH]c2=O)c1 | -2 | 0 | -12 | 2 | -0.03 | -2.6 | nt | nt | nt | nt | nt | nt
CC(Sc1nnc(-c2ccc(Cl)cc2)n1C)C(N)=O (stereo unspecified) | 12 | 1 | -18 | -4 | nt | nt | nt | nt | nt | nt | nt | nt
O=C(NC(=S)Nc1cccnc1Cl)c1ccco1 | -16 | 7 | 2 | 4 | 25* | 1 | 0.02* | 0.051* | 0.04 | ? | 0.043* | ?
CCn1c(=S)sc2nc(C)sc21 | nt | nt | nt | -13 | 0.79 | nt | nt | nt | nt | nt | nt | nt
O=C(/C=C/c1cccs1)Nc1scc(-c2ccccc2)c1C(=O)O | -28 | 74* | -36 | -1 | -4.2* | 0.011 | 0.008 | ? | 0.021* | 0.008 | 0.014* | 0.01
CC(C)C(=O)N/N=C/c1ccc(OCc2ccccc2)cc1 | 7 | 6 | -16 | -3 | -4.7* | nt | 0.0072 | 0.0051 | 0.03 | 0.0073 | ? | 0.01
COC(=O)C1=NN(C(=O)c2ccc(Br)cc2)C(O)(C(C)(C)C)C1 (stereo unspecified) | 18 | 5 | -2 | 0 | 66* | 0.0026 | 0.049* | 0.14* | 0.046* | ? | 0.1* | 0.021*
Cc1ccc(-n2[nH]c3c4c(ccc3c2=O)C(=O)c2ccccc2C4=O)cc1 | 7 | 4 | 13 | 4 | 0.17 | nt | nt | nt | nt | nt | nt | nt
Cc1cc(C)nc(NC(=O)NS(=O)(=O)N2CCCCCC2)n1 | 5 | -3 | 4 | -13 | nt | 0.77 | nt | nt | nt | nt | nt | nt
O=C(CCc1nnc(-c2ccc(-c3ccccc3)cc2)o1)NCCc1ccccn1 | -7 | -4 | 4 | -5 | -3.2* | -0.5 | 0.0082 | 0.0074 | 0.037 | 0.0042 | ? | ?
CCc1ccccc1NNC(=O)c1snnc1C | 2 | nt | -6 | nt | 5* | nt | 0.0099 | 0.0084* | 0.033 | 0.0069 | 0.022 | 0.01
FC(F)(F)c1nc2ccccc2nc1N/N=C\c1ccccc1 | 11 | 1 | 5 | 6 | nt | nt | 0.0073 | 0.0059* | 0.03 | 0.0086 | 0.02 | 0.012
Oc1ccc(-n2cccc2/C=N/n2cnnc2)cc1 | -23 | -2 | 3 | -4 | -1.9 | -0.66 | nt | nt | nt | nt | nt | nt
COc1ccc(C)cc1NC(=O)CN(C)S(=O)(=O)c1cnc[nH]1 | -60 | 4 | -11 | -8 | nt | 0.12 | 0.01 | 0.0072 | 0.035 | 0.0077 | 0.023 | ?
O=C(NC1CCCC1)C(c1ccncc1)N(Cc1ccco1)C(=O)c1ccc(-c2ccccc2)[nH]1 (stereo unspecified) | -65 | -22 | -5 | -1 | -3.3* | 0.25 | 0.0071 | ? | 0.024* | 0.0074 | ? | 0.011
C=CCn1c(-c2ccc(Cl)cc2)c[nH]c1=S | 6 | 5 | -2 | 22 | 5.2* | -0.43 | ? | 0.029* | 0.034 | 0.011* | 0.026 | ?
CCCCc1c(C)nc2cc(-c3ccco3)[nH]n2c1=O | -31 | nt | -5 | nt | 4.5* | nt | 0.0073 | 0.014* | 0.032 | 0.013* | ? | 0.015*
COc1ccc(-c2nnc(-c3ccc(OCC(C)C)cc3)o2)cc1 | 0 | 5 | 1 | -7 | -5.5* | nt | 0.016 | 0.0051 | 0.029 | 0.0077 | 0.017 | 0.01

Assay outcomes (PubChem BioAssay)
